Data from ChEMBL document CHEMBL3352416, “Discovery of carbohybrid-based 2-aminopyrimidine analogues as a new class of rapid-acting antimalarial agents using image-based cytological profiling assay” (J Med Chem, 2014).

Tested on: Plasmodium falciparum
Test: Antimalarial activity against Plasmodium falciparum K1 by automated image mining based cytological profiling assay
Assay type: functional, organism-based
Summary of the method: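 Parasite cultures in 384-well format, read by automated imaging. Infected erythrocytes detected by DAPI nuclear staining against WGA-AlexaFluor 488 host-cell stain, and viability by Mitotracker Red CMXRos. Total culture parasitaemia quantified. EC50 given as mean±SD of two independent experiments, each in duplicate.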

| EC50 | Compound |
| --- | --- |
| 0.2 µM | COc1ccc(CO[C@@H]([C@H](O)COC(c2ccccc2)(c2ccccc2)c2ccccc2)[C@H](OCc2ccc(OC)cc2)c2cnc(N(C)C)nc2)cc1 |
| 0.559 µM | COc1ccc(CO[C@H]([C@H](O)COC(c2ccccc2)(c2ccccc2)c2ccccc2)[C@H](OCc2ccc(OC)cc2)c2cnc(N(C)C)nc2)cc1 |
| 0.478 µM | COc1ccc(CO[C@H]([C@H](O)COC(c2ccccc2)(c2ccccc2)c2ccccc2)[C@H](OCc2ccc(OC)cc2)c2cnn(C)c2)cc1 |
| 0.158 µM | COc1ccc(CO[C@H]([C@H](OCc2ccc(OC)cc2)c2cnn(C)c2)[C@@H](COC(c2ccccc2)(c2ccccc2)c2ccccc2)OS(C)(=O)=O)cc1 |
| 0.198 µM | COc1ccc(CO[C@@H]([C@H](OCc2ccc(OC)cc2)c2cnc(N(C)C)nc2)[C@@H](COC(c2ccccc2)(c2ccccc2)c2ccccc2)OS(C)(=O)=O)cc1 |
| 0.237 µM | COc1ccc(O[C@@H]([C@H](Oc2ccc(OC)cc2)c2cnn(C)c2)[C@@H](COC(c2ccccc2)(c2ccccc2)c2ccccc2)OS(C)(=O)=O)cc1 |
| 5.03 µM | COc1ccc(CO[C@H]([C@H](OCc2ccc(OC)cc2)c2cnc(N(C)C)nc2)[C@@H](CO)OS(C)(=O)=O)cc1 |
